Assay results: ChEMBL document CHEMBL1649279, “The final step of hygromycin A biosynthesis, oxidation of C-5''-dihydrohygromycin A, is linked to a putative proton gradient-dependent efflux” (Antimicrob Agents Chemother, 2009)
pIC50: −log10 of the molar value. ≈ marks a conversion by molar mass, not a printed value.

Tests used:
Escherichia coli [1] = test: Antimicrobial activity against tolC deficient Escherichia coli by after 2 hrs; type: functional
How it was run: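 ΔtolC E. coli grown in 200 μl LB at 37°C for 2 h across a range of antibiotic concentrations, read by A600. MIC is the lowest concentration giving 95% growth inhibition relative to an untreated culture.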

Escherichia coli [2] = test: Inhibition of protein synthesis in Escherichia coli assessed as green fluorescent protein synthesis by coupled transcription-translation assay; type: functional, organism-based
How it was run: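 E. coli lysate coupled transcription-translation with a GFP template, run with and without antibiotic at increasing concentrations. GFP measured by fluorescence scanning and native PAGE. Triplicates, expressed as percent of fluorescence without antibiotic.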

[3] = tested on: Streptomyces hygroscopicus; test: Ratio of Kcat to Km for Streptomyces hygroscopicus recombinant N-terminal His-tagged Hyg26 reductase expressed in Escherichia coli BL21 (DE3)
How it was run: (§1)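 His-tagged Hyg26, expressed in E. coli BL21-CodonPlus(DE3) and purified on Ni-NTA. Reductase kinetics: 800 ng enzyme, 50 mM phosphate pH 6 with 2 mM TCEP, 37°C, 15 min. NADH fixed at 60 mM with antibiotic 2–60 mM; for NADH, HA fixed at 20 mM with NADH 0.25–10 mM. DHHA-type product quantified by reverse-phase HPLC peak area. Duplicates averaged and fitted for kinetic parameters.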

[4] = tested on: Streptomyces hygroscopicus; test: Activity at Streptomyces hygroscopicus recombinant N-terminal His-tagged Hyg26 reductase expressed in Escherichia coli BL21 (DE3); how it was run: as §1
Streptomyces lividans = test: Antimicrobial activity against Streptomyces lividans by after 48 hrs by agar plate dilution method; type: functional
How it was run: (§2)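 Spores plated on yeast extract malt extract agar containing a series of HA concentrations, incubated 48 h at 30°C, then scored for growth. MIC taken as the lowest HA concentration preventing visible growth of at least 95% of CFU.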

[5] = tested on: Streptomyces hygroscopicus; test: Antimicrobial activity against hyg19-hyg20-hyg21 deficient Streptomyces hygroscopicus SCH30 by after 48 hrs by agar plate dilution method; type: functional; details: SCH30, 48 h; how it was run: as §2
[6] = tested on: Streptomyces hygroscopicus; test: Antimicrobial activity against hyg20 deficient Streptomyces hygroscopicus SCH30 by after 48 hrs by agar plate dilution method; type: functional; details: SCH30, 48 h; how it was run: as §2
[7] = tested on: Streptomyces hygroscopicus; test: Antimicrobial activity against hyg28 deficient Streptomyces hygroscopicus SCH30 by after 48 hrs by agar plate dilution method; type: functional; details: SCH30, 48 h; how it was run: as §2
[8] = tested on: Streptomyces hygroscopicus; test: Antimicrobial activity against wild type Streptomyces hygroscopicus by after 48 hrs by agar plate dilution method; type: functional; how it was run: as §2
[9] = tested on: Streptomyces hygroscopicus; test: Antimicrobial activity against hyg19 deficient Streptomyces hygroscopicus SCH30 by after 48 hrs by agar plate dilution method; type: functional; details: SCH30, 48 h; how it was run: as §2

SMILES | MIC (Escherichia coli [1]) [µg/mL] | pIC50 (Escherichia coli [2]) | IC90 (Escherichia coli [2]) [µM] | kcat/Km [3] [×10³ /M/s] | Km [4] [mM] | kcat [4] [s⁻¹] | MIC (Streptomyces lividans) [µg/mL] | MIC [5] [µg/mL] | MIC [6] [µg/mL] | MIC [7] [µg/mL] | MIC [8] [µg/mL] | MIC [9] [µg/mL]
C/C(=C\c1ccc(O[C@@H]2O[C@H](C(C)O)[C@@H](O)[C@@H]2O)c(O)c1)C(=O)N[C@@H]1[C@H](O)[C@@H](O)[C@@H](O)[C@@H](O)[C@@H]1O (stereo partly drawn) | 150 (≈ 299 µM) | 5.57 | 14.1 | – | – | – | – | – | – | – | – | –
CO[C@@H]1[C@H](O)[C@@H](O)[C@@H](NC(=O)/C(C)=C/c2ccc(O[C@@H]3O[C@H](C(C)O)[C@@H](O)[C@@H]3O)c(O)c2)[C@@H](O)[C@@H]1O (stereo partly drawn) [5'-DIHYDROMETHOXYHYGROMYCIN A] | 150 (≈ 291 µM) | 5.13 | 50 | – | – | – | – | – | – | – | – | –
CC(=O)[C@H]1O[C@@H](Oc2ccc(/C=C(\C)C(=O)N[C@@H]3[C@H](O)[C@@H](O)[C@@H](O)[C@@H](O)[C@@H]3O)cc2O)[C@@H](O)[C@@H]1O [DESMETHYLENEHYGROMYCIN A] | 150 (≈ 300 µM) | 6.49 | 1 | 0.9 | 63.6 | 31.7 | – | – | – | – | – | –
CO[C@@H]1[C@H](O)[C@@H](O)[C@@H](NC(=O)/C(C)=C/c2ccc(O[C@@H]3O[C@H](C(C)=O)[C@@H](O)[C@@H]3O)c(O)c2)[C@@H](O)[C@@H]1O [METHOXYHYGROMYCIN A] | 150 (≈ 292 µM) | 6.30 | 2 | 0.9 | 19.8 | 15.5 | – | – | – | – | – | –

Compounds with a lower MIC (Escherichia coli [1]), results first:

MIC (Escherichia coli [1]) [µg/mL] | pIC50 (Escherichia coli [2]) | IC90 (Escherichia coli [2]) [µM] | kcat/Km [3] [×10³ /M/s] | Km [4] [mM] | kcat [4] [s⁻¹] | MIC (Streptomyces lividans) [µg/mL] | MIC [5] [µg/mL] | MIC [6] [µg/mL] | MIC [7] [µg/mL] | MIC [8] [µg/mL] | MIC [9] [µg/mL] | SMILES
20 (≈ 38.9 µM) | 6.52 | 1.5 | – | – | – | – | – | – | – | – | – | C/C(=C\c1ccc(O[C@@H]2O[C@H](C(C)O)[C@@H](O)[C@@H]2O)c(O)c1)C(=O)N[C@@H]1[C@H](O)[C@@H](O)[C@H]2OCO[C@H]2[C@@H]1O (stereo partly drawn)
10 (≈ 19.6 µM) | 6.74 | 0.25 | 1 | 5.8 | 5.1 | 20 (≈ 39.1 µM) | 75 (≈ 147 µM) | 300 (≈ 587 µM) | 300 (≈ 587 µM) | 400 (≈ 782 µM) | 400 (≈ 782 µM) | CC(=O)[C@H]1O[C@@H](Oc2ccc(/C=C(\C)C(=O)N[C@@H]3[C@H](O)[C@@H](O)[C@H]4OCO[C@H]4[C@@H]3O)cc2O)[C@@H](O)[C@@H]1O [HYGROMYCIN A]
